ChEMBL document CHEMBL4138062, “Pyrazolobenzothiazine-based carbothioamides as new structural leads for the inhibition of monoamine oxidases: design, synthesis, in vitro bioevaluation and molecular docking studies” (Medchemcomm, 2017)

How the values were obtained:
[1] = target: T1, Amine oxidase [flavin-containing] A (Homo sapiens, UniProt P21397); assay: Inhibition of human MAOA pre-incubated for 10 mins before p-tyramine substrate addition and measured after 10 mins by amplex red reagent-based microplate fluorescence reader analysis
T1 sequence (P21397 whole entry): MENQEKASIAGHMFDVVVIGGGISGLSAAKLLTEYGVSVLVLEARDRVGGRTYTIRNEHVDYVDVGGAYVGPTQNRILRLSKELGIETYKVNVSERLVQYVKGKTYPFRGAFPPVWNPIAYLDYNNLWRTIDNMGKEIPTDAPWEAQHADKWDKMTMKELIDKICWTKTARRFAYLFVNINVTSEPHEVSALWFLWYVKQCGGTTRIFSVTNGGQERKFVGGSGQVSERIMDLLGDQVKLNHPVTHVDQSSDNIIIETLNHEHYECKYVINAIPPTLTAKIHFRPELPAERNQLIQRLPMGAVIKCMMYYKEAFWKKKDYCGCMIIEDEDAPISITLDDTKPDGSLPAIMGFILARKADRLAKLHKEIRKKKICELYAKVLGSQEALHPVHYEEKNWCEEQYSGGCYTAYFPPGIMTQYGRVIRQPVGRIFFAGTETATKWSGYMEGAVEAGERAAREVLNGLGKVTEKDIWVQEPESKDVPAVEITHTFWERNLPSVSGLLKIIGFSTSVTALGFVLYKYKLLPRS

[2] = target: T1, Amine oxidase [flavin-containing] A; assay: Inhibition of human MAOA at 0.1 mM pre-incubated for 10 mins before p-tyramine substrate addition and measured after 10 mins by amplex red reagent-based microplate fluorescence reader analysis
Outline: (§1)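 The reaction in 50 mM phosphate buffer (pH 7.4) was preincubated with enzyme and test compound at 37 °C for 10 min. p-Tyramine (3 mM solution) and Amplex Red reagent were then added, and the mix was held at 37 °C for 10 min. Resorufin fluorescence (ex 544, em 590 nm) from H2O2 was read. Percent inhibition was taken at 100 μM final concentration, in triplicate.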

[3] = target: T2, Amine oxidase [flavin-containing] B (Homo sapiens, UniProt P27338); assay: Inhibition of human MAOB at 0.1 mM pre-incubated for 10 mins before p-tyramine substrate addition and measured after 10 mins by amplex red reagent-based microplate fluorescence reader analysis; outline: as §1
T2 sequence (P27338 whole entry): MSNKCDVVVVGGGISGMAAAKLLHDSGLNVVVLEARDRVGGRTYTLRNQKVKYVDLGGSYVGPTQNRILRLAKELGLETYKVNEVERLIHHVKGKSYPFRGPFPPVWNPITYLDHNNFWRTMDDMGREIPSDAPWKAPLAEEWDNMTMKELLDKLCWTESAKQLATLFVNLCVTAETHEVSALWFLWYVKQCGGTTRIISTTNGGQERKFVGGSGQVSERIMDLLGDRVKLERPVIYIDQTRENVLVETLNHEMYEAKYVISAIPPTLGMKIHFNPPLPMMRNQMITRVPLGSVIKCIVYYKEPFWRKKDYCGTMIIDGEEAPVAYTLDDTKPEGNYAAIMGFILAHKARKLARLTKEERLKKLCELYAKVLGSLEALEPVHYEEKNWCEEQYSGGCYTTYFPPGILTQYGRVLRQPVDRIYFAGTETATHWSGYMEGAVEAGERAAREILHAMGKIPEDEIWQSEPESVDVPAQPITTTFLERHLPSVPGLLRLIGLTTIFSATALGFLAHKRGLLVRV

[4] = target: T2, Amine oxidase [flavin-containing] B

SMILES | IC50 [1] [µM] | inhibition at 100 µM [2] [%] | inhibition at 100 µM [3] [%] | IC50 [4] [µM] | inhibition (INH) ([2]; 100 µM) [%] | inhibition (INH) ([3]; 100 µM) [%]
Cc1c2c(nn1-c1ccc(/C=N/NC(=S)Nc3cccc(Cl)c3)cc1)-c1ccccc1S(=O)(=O)N2C | 1.11 | > 50 | > 50 | 2.89 |  | 
CN1c2c(nn(-c3ccc(/C=N/NC(=S)Nc4ccccc4Cl)cc3)c2-c2ccccc2)-c2ccccc2S1(=O)=O | 33.8 | > 50 | > 50 | 0.68 |  | 
CCc1ccc(NC(=S)N/N=C/c2ccc(-n3nc4c(c3C)N(C)S(=O)(=O)c3ccccc3-4)cc2)cc1 | 1.77 | > 50 | > 50 | 2.91 |  | 
Cc1c2c(nn1-c1ccc(/C=N/NC(=S)Nc3ccc(Cl)cc3)cc1)-c1ccccc1S(=O)(=O)N2C | 3.49 | > 50 | > 50 | 0.43 |  | 
CN1c2c(nn(-c3ccc(/C=N/NC(=S)NCc4ccccc4)cc3)c2-c2ccccc2)-c2ccccc2S1(=O)=O | 10.6 | > 50 | > 50 | 0.64 |  | 
Cc1c2c(nn1-c1ccc(/C=N/NC(N)=S)cc1)-c1ccccc1S(=O)(=O)N2C | 31.2 | > 50 | 36 |  |  | 
Cc1ccc(NC(=S)N/N=C/c2ccc(-n3nc4c(c3C)N(C)S(=O)(=O)c3ccccc3-4)cc2)cc1 | 0.003 | > 50 | > 50 | 29.5 |  | 
Cc1c2c(nn1-c1ccc(/C=N/NC(=S)NCc3ccccc3)cc1)-c1ccccc1S(=O)(=O)N2C | 76.2 | > 50 | > 50 | 4.72 |  | 
Cc1c2c(nn1-c1ccc(/C=N/NC(=S)Nc3cccc(F)c3)cc1)-c1ccccc1S(=O)(=O)N2C | 0.47 | > 50 | > 50 | 1.68 |  | 
CN1c2c(nn(-c3ccc(/C=N/NC(=S)Nc4cccc(Cl)c4)cc3)c2-c2ccccc2)-c2ccccc2S1(=O)=O | 7.73 | > 50 | > 50 | 20.9 |  | 
CN1c2c(nn(-c3ccc(/C=N/NC(N)=S)cc3)c2-c2ccccc2)-c2ccccc2S1(=O)=O | 0.97 | > 50 | > 50 | 2.39 |  | 
CN1c2c(nn(-c3ccc(/C=N/NC(=S)Nc4cccc(F)c4)cc3)c2-c2ccccc2)-c2ccccc2S1(=O)=O | 9.02 | > 50 | > 50 | 1.76 |  | 
Cc1ccc(NC(=S)N/N=C/c2ccc(-n3nc4c(c3C)N(C)S(=O)(=O)c3ccccc3-4)cc2)c(C)c1 | 1.13 | > 50 | > 50 | 0.11 |  | 
Cc1cccc(C)c1NC(=S)N/N=C/c1ccc(-n2nc3c(c2-c2ccccc2)N(C)S(=O)(=O)c2ccccc2-3)cc1 | 65.7 | > 50 | > 50 | 0.77 |  | 
Cc1c2c(nn1-c1ccc(/C=N/NC(=S)Nc3ccccc3)cc1)-c1ccccc1S(=O)(=O)N2C | 3.69 | > 50 | > 50 | 4.15 |  | 
Cc1c2c(nn1-c1ccc(/C=N/NC(=S)Nc3ccccc3F)cc1)-c1ccccc1S(=O)(=O)N2C | 1.42 | > 50 | > 50 | 3.83 |  | 
Cc1ccc(NC(=S)N/N=C/c2ccc(-n3nc4c(c3-c3ccccc3)N(C)S(=O)(=O)c3ccccc3-4)cc2)c(C)c1 | 9.15 | > 50 | > 50 | 0.75 |  | 
Cc1ccccc1NC(=S)N/N=C/c1ccc(-n2nc3c(c2C)N(C)S(=O)(=O)c2ccccc2-3)cc1 | 0.01 | > 50 | > 50 | 3.13 |  | 
Cc1c2c(nn1-c1ccc(/C=N/NC(=S)NCN3CCOCC3)cc1)-c1ccccc1S(=O)(=O)N2C | 64.8 | > 50 | > 50 | 4.34 |  | 
Cc1c2c(nn1-c1ccc(/C=N/NC(=S)Nc3ccccc3Cl)cc1)-c1ccccc1S(=O)(=O)N2C | 4.06 | > 50 | > 50 | 6.21 |  | 
Cc1c2c(nn1-c1ccc(/C=N/NC(=S)Nc3ccc(F)cc3)cc1)-c1ccccc1S(=O)(=O)N2C | 30.2 | > 50 | 41 |  |  | 
CN1c2c(nn(-c3ccc(/C=N/NC(=S)Nc4ccccc4)cc3)c2-c2ccccc2)-c2ccccc2S1(=O)=O | 27.2 | > 50 | > 50 | 2.49 |  | 
CN1c2c(nn(-c3ccc(/C=N/NC(=S)NCN4CCOCC4)cc3)c2-c2ccccc2)-c2ccccc2S1(=O)=O | 3.07 | > 50 | > 50 | 2.99 |  | 
CN1c2c(nn(-c3ccc(/C=N/NC(=S)Nc4ccccc4F)cc3)c2-c2ccccc2)-c2ccccc2S1(=O)=O | 0.54 | > 50 | 19 |  |  | 
CN1c2c(nn(-c3ccc(/C=N/NC(=S)Nc4ccc(F)cc4)cc3)c2-c2ccccc2)-c2ccccc2S1(=O)=O | 2.33 | > 50 | > 50 | 6.99 |  | 
Cc1cccc(C)c1NC(=S)N/N=C/c1ccc(-n2nc3c(c2C)N(C)S(=O)(=O)c2ccccc2-3)cc1 |  |  |  |  | > 50 | > 50
CN1c2c(nn(-c3ccc(/C=N/NC(=S)Nc4ccc(Cl)cc4)cc3)c2-c2ccccc2)-c2ccccc2S1(=O)=O | 2.06 | > 50 | > 50 | 3.27 |  | 
CCc1ccc(NC(=S)N/N=C/c2ccc(-n3nc4c(c3-c3ccccc3)N(C)S(=O)(=O)c3ccccc3-4)cc2)cc1 | 8.18 | > 50 | > 50 | 0.02 |  | 
